Data published in ChEMBL document CHEMBL5058577, “EUbOPEN Chemogenomics Library 2 (Multiplex)” (2022).

System: U2OS
Assay: Multiplex assay against U2OS
Format: toxicity, cell-based
Settings: human
Summary of the method: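 Live cells were stained at seeding with Hoechst33342, BioTracker Green Microtubule Cytoskeleton Dye, MitoTracker Red and Annexin V Alexa Fluor 680. Following compound addition, they were imaged on a CQ1 microscope at 37°C and 5% CO2 and gated by CellPathfinder machine learning into Hoechst high-intensity objects or normal cells, with normal cells split into healthy, pyknosed or fragmented nuclei and pyknosed cells into mitotic or apoptotic. Tubulin, mitochondrial-mass and membrane-permeability phenotypes are per cents of healthy-nucleus cells.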

[1] = 12 h, 1 µM, compound concentration 1 uM, replicate 1
[2] = 12 h, 1 µM, compound concentration 1 uM, replicate 2
[3] = 12 h, 10 µM, compound concentration 10 uM, replicate 1
[4] = 12 h, 10 µM, compound concentration 10 uM, replicate 2
[5] = 24 h, 1 µM, compound concentration 1 uM, replicate 1
[6] = 24 h, 1 µM, compound concentration 1 uM, replicate 2
[7] = 24 h, 10 µM, compound concentration 10 uM, replicate 1
[8] = 24 h, 10 µM, compound concentration 10 uM, replicate 2
[9] = 48 h, 1 µM, compound concentration 1 uM, replicate 1
[10] = 48 h, 1 µM, compound concentration 1 uM, replicate 2
[11] = 48 h, 10 µM, compound concentration 10 uM, replicate 1
[12] = 48 h, 10 µM, compound concentration 10 uM, replicate 2

## O=C1COc2nccc(-c3ccccc3F)c2CN1Cc1cc(C(F)(F)F)cc(C(F)(F)F)c1
[1]
  Population Apoptotic (%): 52%
  Population Fragmented Nuclei (%): 19%
  Population Healthy Nuclei (%): 72%
  Population Hoechst High Intensity Objects (%): 4%
  Population Membrane Permeable-Phenotype (%): 6%
  Population Mitochondria Different-Phenotype (%): 2%
  Population Mitotic Cells (%): 47%
  Population Normal (%): 95%
  Population Pyknosed Nuclei (%): 8%
  Population Tubulin-Different-Phenotype (%): 4%
  Total Cell Count: 252
[2]
  Population Apoptotic (%): 77%
  Population Fragmented Nuclei (%): 23%
  Population Healthy Nuclei (%): 67%
  Population Hoechst High Intensity Objects (%): 2%
  Population Membrane Permeable-Phenotype (%): 15%
  Population Mitochondria Different-Phenotype (%): 9%
  Population Mitotic Cells (%): 22%
  Population Normal (%): 97%
  Population Tubulin-Different-Phenotype (%): 11%
  Total Cell Count: 108
[3]
  Population Apoptotic (%): 70%
  Population Fragmented Nuclei (%): 36%
  Population Healthy Nuclei (%): 47%
  Population Hoechst High Intensity Objects (%): 3%
  Population Membrane Permeable-Phenotype (%): 25%
  Population Mitochondria Different-Phenotype (%): 27%
  Population Mitotic Cells (%): 29%
  Population Normal (%): 96%
  Population Pyknosed Nuclei (%): 16%
  Population Tubulin-Different-Phenotype (%): 25%
  Total Cell Count: 200
[4]
  Population Apoptotic (%): 100%
  Population Fragmented Nuclei (%): 16%
  Population Healthy Nuclei (%): 76%
  Population Hoechst High Intensity Objects (%): 5%
  Population Membrane Permeable-Phenotype (%): 17%
  Population Mitochondria Different-Phenotype (%): 23%
  Population Mitotic Cells (%): 0%
  Population Normal (%): 94%
  Population Pyknosed Nuclei (%): 7%
  Population Tubulin-Different-Phenotype (%): 13%
  Total Cell Count: 112
[5]
  Population Apoptotic (%): 86%
  Population Fragmented Nuclei (%): 17%
  Population Healthy Nuclei (%): 74%
  Population Hoechst High Intensity Objects (%): 3%
  Population Membrane Permeable-Phenotype (%): 8%
  Population Mitochondria Different-Phenotype (%): 3%
  Population Mitotic Cells (%): 13%
  Population Normal (%): 96%
  Population Pyknosed Nuclei (%): 8%
  Population Tubulin-Different-Phenotype (%): 3%
  Total Cell Count: 291
[6]
  Population Apoptotic (%): 83%
  Population Fragmented Nuclei (%): 18%
  Population Healthy Nuclei (%): 76%
  Population Hoechst High Intensity Objects (%): 4%
  Population Membrane Permeable-Phenotype (%): 12%
  Population Mitochondria Different-Phenotype (%): 7%
  Population Mitotic Cells (%): 16%
  Population Normal (%): 95%
  Population Pyknosed Nuclei (%): 5%
  Population Tubulin-Different-Phenotype (%): 5%
  Total Cell Count: 121
[7]
  Population Apoptotic (%): 58%
  Population Fragmented Nuclei (%): 36%
  Population Healthy Nuclei (%): 43%
  Population Hoechst High Intensity Objects (%): 5%
  Population Membrane Permeable-Phenotype (%): 21%
  Population Mitochondria Different-Phenotype (%): 22%
  Population Mitotic Cells (%): 41%
  Population Normal (%): 94%
  Population Pyknosed Nuclei (%): 19%
  Population Tubulin-Different-Phenotype (%): 17%
  Total Cell Count: 210
[8]
  Population Apoptotic (%): 100%
  Population Fragmented Nuclei (%): 21%
  Population Healthy Nuclei (%): 70%
  Population Membrane Permeable-Phenotype (%): 13%
  Population Mitochondria Different-Phenotype (%): 19%
  Population Mitotic Cells (%): 0%
  Population Pyknosed Nuclei (%): 8%
  Population Tubulin-Different-Phenotype (%): 7%
  Total Cell Count: 126
[9]
  Population Apoptotic (%): 84%
  Population Fragmented Nuclei (%): 16%
  Population Healthy Nuclei (%): 74%
  Population Hoechst High Intensity Objects (%): 3%
  Population Membrane Permeable-Phenotype (%): 5%
  Population Mitochondria Different-Phenotype (%): 3%
  Population Mitotic Cells (%): 15%
  Population Normal (%): 96%
  Population Pyknosed Nuclei (%): 9%
  Population Tubulin-Different-Phenotype (%): 3%
  Total Cell Count: 425
[10]
  Population Apoptotic (%): 76%
  Population Fragmented Nuclei (%): 19%
  Population Healthy Nuclei (%): 69%
  Population Membrane Permeable-Phenotype (%): 8%
  Population Mitochondria Different-Phenotype (%): 5%
  Population Mitotic Cells (%): 23%
  Population Pyknosed Nuclei (%): 10%
  Total Cell Count: 166
[11]
  Population Apoptotic (%): 61%
  Population Fragmented Nuclei (%): 35%
  Population Healthy Nuclei (%): 46%
  Population Hoechst High Intensity Objects (%): 4%
  Population Membrane Permeable-Phenotype (%): 20%
  Population Mitochondria Different-Phenotype (%): 17%
  Population Mitotic Cells (%): 38%
  Population Normal (%): 95%
  Population Pyknosed Nuclei (%): 17%
  Population Tubulin-Different-Phenotype (%): 11%
  Total Cell Count: 236
[12]
  Population Apoptotic (%): 85%
  Population Fragmented Nuclei (%): 25%
  Population Healthy Nuclei (%): 60%
  Population Membrane Permeable-Phenotype (%): 12%
  Population Mitochondria Different-Phenotype (%): 12%
  Population Mitotic Cells (%): 14%
  Population Pyknosed Nuclei (%): 14%
  Population Tubulin-Different-Phenotype (%): 3%
  Total Cell Count: 151

## CN(C)CCCc1cc(C(=O)Nc2ccc(-c3ccncc3)cc2)ccc1O.Cl.Cl
[1]
  Population Apoptotic (%): 89%
  Population Fragmented Nuclei (%): 29%
  Population Healthy Nuclei (%): 60%
  Population Hoechst High Intensity Objects (%): 2%
  Population Membrane Permeable-Phenotype (%): 6%
  Population Mitochondria Different-Phenotype (%): 0%
  Population Mitotic Cells (%): 10%
  Population Normal (%): 97%
  Population Pyknosed Nuclei (%): 9%
  Population Tubulin-Different-Phenotype (%): 3%
  Total Cell Count: 199
[2]
  Population Apoptotic (%): 100%
  Population Fragmented Nuclei (%): 10%
  Population Healthy Nuclei (%): 75%
  Population Hoechst High Intensity Objects (%): 0%
  Population Membrane Permeable-Phenotype (%): 2%
  Population Mitochondria Different-Phenotype (%): 1%
  Population Mitotic Cells (%): 0%
  Population Normal (%): 99%
  Population Pyknosed Nuclei (%): 13%
  Population Tubulin-Different-Phenotype (%): 0%
  Total Cell Count: 124
[3]
  Population Apoptotic (%): 77%
  Population Fragmented Nuclei (%): 28%
  Population Healthy Nuclei (%): 62%
  Population Hoechst High Intensity Objects (%): 4%
  Population Membrane Permeable-Phenotype (%): 7%
  Population Mitochondria Different-Phenotype (%): 1%
  Population Mitotic Cells (%): 22%
  Population Normal (%): 95%
  Population Pyknosed Nuclei (%): 9%
  Population Tubulin-Different-Phenotype (%): 2%
  Total Cell Count: 237
[4]
  Population Apoptotic (%): 42%
  Population Fragmented Nuclei (%): 24%
  Population Healthy Nuclei (%): 63%
  Population Hoechst High Intensity Objects (%): 1%
  Population Membrane Permeable-Phenotype (%): 4%
  Population Mitochondria Different-Phenotype (%): 8%
  Population Mitotic Cells (%): 57%
  Population Normal (%): 98%
  Population Pyknosed Nuclei (%): 12%
  Total Cell Count: 113
[5]
  Population Apoptotic (%): 100%
  Population Fragmented Nuclei (%): 28%
  Population Healthy Nuclei (%): 65%
  Population Hoechst High Intensity Objects (%): 2%
  Population Membrane Permeable-Phenotype (%): 5%
  Population Mitochondria Different-Phenotype (%): 2%
  Population Mitotic Cells (%): 0%
  Population Normal (%): 97%
  Population Pyknosed Nuclei (%): 6%
  Population Tubulin-Different-Phenotype (%): 3%
  Total Cell Count: 247
[6]
  Population Apoptotic (%): 94%
  Population Fragmented Nuclei (%): 11%
  Population Healthy Nuclei (%): 77%
  Population Hoechst High Intensity Objects (%): 4%
  Population Membrane Permeable-Phenotype (%): 7%
  Population Mitochondria Different-Phenotype (%): 5%
  Population Mitotic Cells (%): 5%
  Population Normal (%): 95%
  Population Pyknosed Nuclei (%): 11%
  Population Tubulin-Different-Phenotype (%): 5%
  Total Cell Count: 178
[7]
  Population Apoptotic (%): 72%
  Population Fragmented Nuclei (%): 28%
  Population Healthy Nuclei (%): 58%
  Population Hoechst High Intensity Objects (%): 4%
  Population Membrane Permeable-Phenotype (%): 6%
  Population Mitochondria Different-Phenotype (%): 3%
  Population Mitotic Cells (%): 27%
  Population Normal (%): 95%
  Population Pyknosed Nuclei (%): 13%
  Population Tubulin-Different-Phenotype (%): 1%
  Total Cell Count: 257
[8]
  Population Apoptotic (%): 66%
  Population Fragmented Nuclei (%): 21%
  Population Healthy Nuclei (%): 63%
  Population Hoechst High Intensity Objects (%): 0%
  Population Membrane Permeable-Phenotype (%): 4%
  Population Mitochondria Different-Phenotype (%): 8%
  Population Mitotic Cells (%): 33%
  Population Normal (%): 100%
  Population Pyknosed Nuclei (%): 15%
  Population Tubulin-Different-Phenotype (%): 2%
  Total Cell Count: 118
[9]
  Population Apoptotic (%): 88%
  Population Fragmented Nuclei (%): 25%
  Population Healthy Nuclei (%): 69%
  Population Hoechst High Intensity Objects (%): 3%
  Population Membrane Permeable-Phenotype (%): 5%
  Population Mitochondria Different-Phenotype (%): 3%
  Population Mitotic Cells (%): 11%
  Population Normal (%): 96%
  Population Pyknosed Nuclei (%): 5%
  Population Tubulin-Different-Phenotype (%): 3%
  Total Cell Count: 338
[10]
  Population Apoptotic (%): 93%
  Population Fragmented Nuclei (%): 15%
  Population Healthy Nuclei (%): 71%
  Population Membrane Permeable-Phenotype (%): 7%
  Population Mitotic Cells (%): 6%
  Population Pyknosed Nuclei (%): 13%
  Population Tubulin-Different-Phenotype (%): 4%
  Total Cell Count: 259
[11]
  Population Apoptotic (%): 74%
  Population Fragmented Nuclei (%): 25%
  Population Healthy Nuclei (%): 61%
  Population Hoechst High Intensity Objects (%): 5%
  Population Membrane Permeable-Phenotype (%): 5%
  Population Mitochondria Different-Phenotype (%): 3%
  Population Mitotic Cells (%): 25%
  Population Normal (%): 94%
  Population Pyknosed Nuclei (%): 12%
  Population Tubulin-Different-Phenotype (%): 5%
  Total Cell Count: 352
[12]
  Population Apoptotic (%): 68%
  Population Fragmented Nuclei (%): 20%
  Population Healthy Nuclei (%): 63%
  Population Hoechst High Intensity Objects (%): 4%
  Population Membrane Permeable-Phenotype (%): 13%
  Population Mitochondria Different-Phenotype (%): 8%
  Population Mitotic Cells (%): 32%
  Population Normal (%): 95%
  Population Pyknosed Nuclei (%): 16%
  Population Tubulin-Different-Phenotype (%): 9%
  Total Cell Count: 160
